Where “and” joins values, the source holds several entries; their conditions need not be identical. Equal values may be shown once.
Experiments:
[1] = molecular target: Heat shock protein HSP 90-alpha (Mus musculus, UniProt P07901); test: Displacement of 5 nM GM-BODIPY from mouse heat shock protein HSP90-alpha
SK-BR-3 = test: Inhibitory concentration against SKBr3 cell line; format: functional, cell-based; settings: Homo sapiens
Outline: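 Sulforhodamine B growth assay in SKBr3 cells grown in DME:F12 with 10% FBS at 37 °C, 5% CO2, attached overnight. Drug or DMSO was added in triplicate and serially diluted 1:1. Cells were grown 72 h, fixed with TCA and stained with 0.4% SRB.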

Heat shock protein HSP90 = Heat shock protein HSP90 (Homo sapiens, UniProt P07900+P08238); test: Inhibition of Hsp90 protein as degradation of HER2 kinase in SKBr3 cells; format: functional, cell-based
RPTEC [2] = test: Inhibitory concentration of compound against human renal proximal tubular epithelial cells (RPTEC) was determined; format: functional, cell-based
Outline: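 Pre-seeded normal human renal proximal tubular epithelial cells were equilibrated 3 h at 37 °C, 5% CO2, then given fresh medium. Cells were treated with drug or DMSO for 72 h.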

[3] = molecular target: T1, Heat shock protein HSP 90-alpha (Homo sapiens, UniProt P07900); test: Effective concentration of compound against heat shock protein HSP90 determined in normal lung cells
[4] = molecular target: T1, Heat shock protein HSP 90-alpha; test: Effective concentration of compound against heat shock protein HSP90 determined in normal brain cells
[5] = molecular target: T1, Heat shock protein HSP 90-alpha; test: Effective concentration against heat shock protein HSP90-alpha in SKBr3 cells; format: functional, cell-based
RPTEC [6] = test: Selective inhibition for renal proximal tubular epithelial cells (RPTEC) to that of SKBr3 cells; format: functional, Homo sapiens
[7] = molecular target: T1, Heat shock protein HSP 90-alpha; test: Effective concentration of compound against heat shock protein HSP90 determined in normal heart cells
[8] = molecular target: T1, Heat shock protein HSP 90-alpha; test: Effective concentration against heat shock protein HSP90-alpha in MDA-MB-468 cells; format: functional, cell-based

Row | SMILES | EC50 [1] [µM] | IC50 (SK-BR-3) [µM] | IC50 (Heat shock protein HSP90) [µM] | IC50 (RPTEC [2]) [µM] | EC50 [5] | EC50 [8] [µM] | EC50 [3] [µM] | EC50 [4] [µM] | Selectivity (RPTEC [6]) | EC50 [7] [µM]
1 | COc1cccc([S+]([O-])c2nc3c(N)ncnc3n2CCOC(C)C)c1 (configuration not stated) | 3.5 | 63.4 | 70.3 | – | – | – | – | – | – | –
2 | C#CCCCn1c(Sc2ccccc2OC)nc2c(N)ncnc21 | 34.9 | 108 | > 400 | – | – | – | – | – | – | –
3 | Nc1[nH]cnc2nc(Sc3cc(Cl)c(Cl)cc3Cl)nc1-2 | 15.4 | 36 | 47.8 | – | – | – | – | – | – | –
4 | C#CCCCn1c(Sc2cc(C)cc(C)c2)nc2c(N)ncnc21 | 10.6 | 34.4 | > 100 | – | – | – | – | – | – | –
5 | C#CCCCn1c(Sc2cc(OC)ccc2OC)nc2c(N)ncnc21 | 0.19 | 1.9 | 3.2 | 31.4 | 0.16 µM | – | > 75 | 30.5 | 16.5 | 66.3
6 | COc1cc(Cc2nc3c(N)ncnc3n2CCOC(C)C)cc(OC)c1OC | – | 71.1 | 28.7 | > 200 | 5.1 µM and 3.6 µM | 5.8 | – | – | >100 | –
7 | COc1cccc(S(=O)(=O)c2nc3c(N)ncnc3n2CCOC(C)C)c1 | > 50 | 57.6 | 170 | – | – | – | – | – | – | –
8 | C#CCCCn1c(Sc2ccc(C(C)=O)cc2)nc2c(N)ncnc21 | 2.7 | > 150 | > 150 | – | – | – | – | – | – | –
9 | Nc1ncnc2[nH]c(Sc3cc(Cl)ccc3Cl)nc12 | 85.1 | 190 | 122 | – | – | – | – | – | – | –
10 | C#CCCCn1c(Sc2cc(Cl)ccc2Cl)nc2c(N)ncnc21 | 2.1 | 44.1 | 26.5 | – | – | – | – | – | – | –
11 | C#CCCCn1c(Sc2cc(C(F)(F)F)ccc2Cl)nc2c(N)ncnc21 | 3.7 | 21.5 | 35.9 | – | – | – | – | – | – | –
12 | C#CCCCn1c(Sc2ccc(-n3cccc3)cc2)nc2c(N)ncnc21 | > 100 | 121 | 311 | – | – | – | – | – | – | –
13 | COc1cc([S+]([O-])c2nc3c(N)ncnc3n2CCOC(C)C)cc(OC)c1OC (configuration not stated) | 2.3 | 66.2 | 43.9 | – | – | – | – | – | – | –
14 | C#CCCCn1c(Sc2ccc(OC)cc2)nc2c(N)ncnc21 | 19.1 | 41.4 | 75 | – | – | – | – | – | – | –
15 | C#CCCCn1c(Sc2ccccc2OC(F)(F)F)nc2c(N)ncnc21 | 5.6 | 86 | 97 | – | – | – | – | – | – | –
16 | C#CCCCn1c(Sc2ccc(OC)cc2OC)nc2c(N)ncnc21 | 2 | > 150 | > 150 | – | – | – | – | – | – | –
17 | CCCCn1c(S(=O)(=O)c2cccc(OC)c2)nc2c(N)ncnc21 | > 50 | 57.2 | 125 | – | – | – | – | – | – | –
18 | Nc1[nH]cnc2nc(Sc3cc(C(F)(F)F)ccc3Cl)nc1-2 | 90.7 | 130 | 314 | – | – | – | – | – | – | –
19 | COc1cc(Sc2nc3c(N)nc(F)nc3n2CCOC(C)C)cc(OC)c1OC | 2.5 | 41.2 | 23.5 | – | – | – | – | – | – | –

Second part, led by results:

Row | EC50 [1] [µM] | IC50 (SK-BR-3) [µM] | IC50 (Heat shock protein HSP90) [µM] | IC50 (RPTEC [2]) [µM] | EC50 [5] | EC50 [8] [µM] | SMILES | EC50 [3] [µM] | EC50 [4] [µM] | Selectivity (RPTEC [6]) | EC50 [7] [µM]
20 | 4.6 | 37.7 | 53.7 | – | – | – | CCCCn1c(Sc2cccc(OC)c2)nc2c(N)ncnc21 | – | – | – | –
21 | – | 16.8 | 10.5 | – | 1.6 µM | 1.4 | C#CCCCn1c(Cc2cc(OC)c(OC)c(OC)c2)nc2c(N)nc(F)nc21 | – | – | – | –
22 | 5 | 16.1 | 58.3 | – | – | – | COc1cc(Sc2nc3c(N)ncnc3n2CCOC(C)C)c(Cl)cc1Cl | – | – | – | –
23 | 13.4 | 467 | 147 | – | – | – | C#CCCCn1c(Sc2cc(C)ccc2C)nc2c(N)ncnc21 | – | – | – | –
24 | 37.5 | > 500 | 355 | – | – | – | C#CCCCn1c(Sc2ccc(Cl)cc2Cl)nc2c(N)ncnc21 | – | – | – | –
25 | 0.03 | 0.2 | 0.3 | 4.1 | 0.02 µM | – | C#CCCCn1c(Sc2cc3c(cc2Br)OCO3)nc2c(N)ncnc21 | 14.7 | 40.2 | 20.5 | 65.3
26 | 2.1 | 10.1 | 13.8 | – | – | – | COc1c(Cl)c(Sc2nc3c(N)ncnc3n2CCOC(C)C)c(Cl)c(OC)c1OC | – | – | – | –
27 | 8.6 | 31.8 | – | – | – | – | C#CCCCn1c(Sc2ccc(C)cc2C)nc2c(N)ncnc21 | – | – | – | –
28 | 3.4 | 30.2 | 44.7 | – | – | – | C#CCCCn1c(Sc2ccc(Cl)cc2)nc2c(N)ncnc21 | – | – | – | –
29 | > 50 | 41.2 | 157 | – | – | – | C#CCCCn1c(S(=O)(=O)c2cccc(OC)c2)nc2c(N)ncnc21 | – | – | – | –
